test: Toxicity liver stage against HepG2, at 10uM; format: cell-based; design: test concentration 10 uM, cell line HepG2-A16-CD81EGFP; conditions: human, HepG2-A16-CD81EGFP cells; read-out: INHIBITION
In short: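 Uninfected HepG2-A16-CD81EGFP cells, 3 × 10^3 per well, 1536-well, plated on prespotted compound at 10 μM final, parasite-free screening media added to match infected plates; puromycin 10 μM positive, DMSO 0.5% negative; run in parallel with 48 h PbLuc assay at 37 °C, 5% CO2; viability by CellTiter-Glo luminescence, normalized to controls.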

Q: With `Cn1ccc2cc(C(=O)NC3CCS(=O)(=O)C3)ccc21` (stereo unspecified) as the molecule, how does the cytotoxicity at 10 µM read?
A: 0.979%

Q: For `Cc1noc(C(C)N2CCN(c3ncnc4sccc34)CC2)n1` (stereo unspecified), which cytotoxicity at 10 µM is on record?
A: 8.38%

Q: Which cytotoxicity at 10 µM does the source give for `O=C([C@H]1COC[C@H]2CN(C3CCCC3)C[C@H]21)N1CCCO1` here?
A: 2.14%

Q: Which cytotoxicity at 10 µM does the source give for `OC(COCc1ccc(Cl)cc1)CN1CC(n2cccn2)C1` (stereo unspecified) here?
A: -6.25%

Q: For `Cc1ccccc1C(CNC(=O)CSc1nnc(N)s1)N(C)C` (stereo unspecified), which cytotoxicity at 10 µM is on record?
A: 12%

Q: For `CCC(=O)Nc1nnc(CCOc2cccc(OC)c2)s1`, which cytotoxicity at 10 µM is on record?
A: 5.73%

Q: Which cytotoxicity at 10 µM does the source give for `Cc1nc(CN(C)C2CCN(CC3CCOCC3)C2)no1` (stereo unspecified) here?
A: -4.68%

Q: With `CC(O)c1cn(C2CCN(C(=O)C3(C)CCN(C)CC3)CC2)nn1` (stereo unspecified) as the molecule, how does the cytotoxicity at 10 µM read?
A: -0.293%

Q: For `c1cc2c(cc1Cn1cc(C3CCOC3)nn1)CCCO2` (stereo unspecified), which cytotoxicity at 10 µM is on record?
A: 2.03%

Q: For `COCCC1(CO)CCCN(C(=O)c2cccnc2O)C1` (stereo unspecified), which cytotoxicity at 10 µM is on record?
A: -50.7%

Q: Which cytotoxicity at 10 µM does the source give for `Cc1ccc(OC2(C(=O)O)CCN(C(=O)CCc3ccco3)CC2)cc1` here?
A: -8.06%

Q: With `CNC(=O)c1cnc(C=Cc2ccc(O)c(OC)c2)s1` as the molecule, how does the cytotoxicity at 10 µM read?
A: 0.23%

Q: Which cytotoxicity at 10 µM does the source give for `O=C1CC(c2ccc(C(=O)O)cc2)c2ncn(-c3cccc(F)c3)c2N1` (stereo unspecified) here?
A: -4.74%

Q: For `O=S(=O)(N1CCOCC1)N1CCOC(CCCc2ccccc2)C1` (stereo unspecified), which cytotoxicity at 10 µM is on record?
A: -8.79%

Q: With `CCCN1Cc2ccccc2CC1C(=O)NC` (stereo unspecified) as the molecule, how does the cytotoxicity at 10 µM read?
A: -5.74%

Q: For `COCCNc1cc(C2CCCNC2)ccn1` (stereo unspecified), which cytotoxicity at 10 µM is on record?
A: -7.17%

Q: Which cytotoxicity at 10 µM does the source give for `CC(C)(C)c1nc(CNC2CCN(S(C)(=O)=O)CC2)cs1` here?
A: -2.34%

Q: With `Cn1cc(CN2CCCC3(CCN(C(=O)c4ccoc4)C3)C2)cn1` (stereo unspecified) as the molecule, how does the cytotoxicity at 10 µM read?
A: -71.9%

Q: With `Cc1ncsc1CCN(C)C(=O)CN1CCOc2ccccc2C1` as the molecule, how does the cytotoxicity at 10 µM read?
A: 5.72%

Q: Which cytotoxicity at 10 µM does the source give for `Cc1nn(-c2ccccn2)c2c1C(c1cnn(C)c1)SCC(=O)N2` (stereo unspecified) here?
A: -44.1%

Q: Which cytotoxicity at 10 µM does the source give for `CCOc1cccc(COC(=O)c2cc(Cl)ccn2)n1` here?
A: -2.52%

Q: For `CNC(=O)CNC(=O)c1ccc(-c2scnc2C)nc1`, which cytotoxicity at 10 µM is on record?
A: -4.26%

Q: With `CC(=O)N1CCCCCC1C1CCN(Cc2nc(C3CC3)no2)CC1` (stereo unspecified) as the molecule, how does the cytotoxicity at 10 µM read?
A: -56.4%

Q: Which cytotoxicity at 10 µM does the source give for `Cn1cc(CN2C[C@@H]3COC[C@]3(CNC(=O)c3ccco3)C2)cn1` here?
A: -73.1%

Q: Which cytotoxicity at 10 µM does the source give for `c1cncc(OC[C@]23COC[C@H]2CN(Cc2cccs2)C3)c1` here?
A: -13%

Q: With `CCOc1ccc(CC(=O)N2CCCC2c2cc(C)on2)cc1` (stereo unspecified) as the molecule, how does the cytotoxicity at 10 µM read?
A: -46%

Q: For `CCNc1nc2cn(-c3ccc(C)c(C)c3)c(=O)c-2c[nH]1`, which cytotoxicity at 10 µM is on record?
A: 0.255%

Q: With `NC(=O)CCN(C(=O)CSc1ccc(F)cc1)c1ccc(F)cc1` as the molecule, how does the cytotoxicity at 10 µM read?
A: -2.17%

Q: With `Cc1c(Cl)ccc2ccc(NC(CO)CO)nc12` as the molecule, how does the cytotoxicity at 10 µM read?
A: -7.78%

Q: For `COCc1nc2cc(NCc3csc(C)n3)ccc2o1`, which cytotoxicity at 10 µM is on record?
A: 0.873%

Q: With `OCCOCCN1CCCC1c1cccc(Cl)c1` (stereo unspecified) as the molecule, how does the cytotoxicity at 10 µM read?
A: -1.78%

Q: Which cytotoxicity at 10 µM does the source give for `CSc1cccc(CNC(=O)[C@H]2CNC[C@H](C(=O)N3CCOCC3)C2)c1` here?
A: -1.74%

Q: With `CS(=O)(=O)c1cc(NC(=O)COc2ccccc2F)cc(C(=O)O)c1` as the molecule, how does the cytotoxicity at 10 µM read?
A: -9.24%

Q: With `CC(C)n1c2ccccc2c2c1cc(C(=O)NCCO)n2C(=O)N(C)C` as the molecule, how does the cytotoxicity at 10 µM read?
A: -93.8%

Q: For `Cc1ccc(C)n1-c1c(C(=O)NCC(C)Cn2cccn2)cnn1C` (stereo unspecified), which cytotoxicity at 10 µM is on record?
A: 13.8%

Q: For `CC(=O)NCCCOc1c(C)cccc1Cl`, which cytotoxicity at 10 µM is on record?
A: 0.238%

Q: For `COc1ccc(Br)cc1CN(C)C(C)c1nc(C)no1` (stereo unspecified), which cytotoxicity at 10 µM is on record?
A: -4.02%

Q: Which cytotoxicity at 10 µM does the source give for `CCn1ncc2c1CCCC2NCc1cccc2c1OCCO2` (stereo unspecified) here?
A: 1.71%

Q: Which cytotoxicity at 10 µM does the source give for `CCNS(=O)(=O)c1cccc(CSC)c1` here?
A: 5.5%

Q: For `CN(C)CCn1ccnc1C1CCCN(C(=O)CCc2cccnc2)C1` (stereo unspecified), which cytotoxicity at 10 µM is on record?
A: -3.64%

Q: With `OC1(c2cn(C3CCN(C4CCSC4)CC3)nn2)CCCC1` (stereo unspecified) as the molecule, how does the cytotoxicity at 10 µM read?
A: 2.13%

Q: Which cytotoxicity at 10 µM does the source give for `CCc1ocnc1C(=O)N1CCN(c2nncc3ccccc23)CC1` here?
A: 6.61%

Q: For `CCNC(=O)N1CC[C@@H](CC(=O)O)[C@@H](CC2=NCCc3ccccc32)C1`, which cytotoxicity at 10 µM is on record?
A: 2.7%

Q: Which cytotoxicity at 10 µM does the source give for `COCC1CC2(CCN(C(C)=O)CC2)CN1Cc1csc(C)n1` (stereo unspecified) here?
A: 9.19%

Q: With `COC1CCN(S(=O)(=O)N2CCCC(c3cccc(C(=O)O)c3)C2)CC1` (stereo unspecified) as the molecule, how does the cytotoxicity at 10 µM read?
A: 1.83%

Q: Which cytotoxicity at 10 µM does the source give for `CCN(C)c1ncnc2c1CCN(C(=O)N1CCOCC1)CC2` here?
A: 0.223%

Q: For `CN(Cc1noc(C2CC2)n1)C1CCN(CCn2cccn2)C1` (stereo unspecified), which cytotoxicity at 10 µM is on record?
A: -4.32%

Q: Which cytotoxicity at 10 µM does the source give for `O=C(O)C[C@@H]1CCN(C(=O)C2CCCC2)C[C@@H]1CCN1CCCCC1` here?
A: -6.51%

Q: With `O=C(COc1coc(CN2CCOCC2)cc1=O)Nc1ccc(Cl)cc1` as the molecule, how does the cytotoxicity at 10 µM read?
A: -6.51%

Q: For `COCCC(=O)N1CCCC2(CCC(=O)N2CCOC)CC1` (stereo unspecified), which cytotoxicity at 10 µM is on record?
A: 2.52%

Q: For `CCOC(=O)N1CCN(C(=O)c2cc(-c3ccc(Cl)cc3Cl)on2)CC1`, which cytotoxicity at 10 µM is on record?
A: 2.42%

Q: For `O=C(CC1CCCC1)Nc1ccc(-n2cc(Br)cn2)nc1`, which cytotoxicity at 10 µM is on record?
A: -51.2%

Q: With `CS(=O)(=O)N1CCc2[nH]cnc2C12CCN(C1CCOCC1)CC2` as the molecule, how does the cytotoxicity at 10 µM read?
A: -4.52%

Q: For `CCc1nnc(Nc2cc(C)nc(C3CCN(c4ncccn4)C3)n2)s1` (stereo unspecified), which cytotoxicity at 10 µM is on record?
A: 3.07%

Q: With `COc1cc(OC)c2nc(NCCN3CCNC3=O)cc(C)c2c1` as the molecule, how does the cytotoxicity at 10 µM read?
A: -3.4%

Q: Which cytotoxicity at 10 µM does the source give for `CCc1cccc(NC(=O)CCN2CC=C(c3cnn(C)c3)CC2)c1` here?
A: 1.2%

— ChEMBL document CHEMBL4513216, “Probing the Open Global Health Chemical Diversity Library for Multistage-Active Starting Points for Next-Generation Antimalarials” (ACS Infect Dis, 2020)
